The target in test [1] is Tyrosine-protein phosphatase non-receptor type 6 (Homo sapiens) (UniProt P29350). Briefly: Induction of SHP1 activation in IL-6-stimulated human PLC5 cells assessed as reduction of p-STAT3 at 10 uM after 24 hrs by ELISA. It counts as cell-based. In a few lines:
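PLC5 cells were pre-stimulated with IL-6 at 25 ng/mL for 30 min, then treated with 10 µM compound for 24 h. Phospho-STAT3 was measured by ELISA against a DMSO control. Mean ± SD, N = 3.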

A short description of test [2]: Growth inhibition of human PLC5 cells after 24 hrs by MTT assay. The note with it: PLC5, 24 h. It counts as functional, cell-based. In a few lines:
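PLC5 cells were grown in DMEM with 10% FBS, penicillin, streptomycin and amphotericin B at 37 °C in 5% CO2. Cells were seeded in 96-well plates for 24 h, then exposed to agents in DMSO (0.1% final) in DMEM for 24 h; range 0.1–15 µM. MTT at 0.5 mg/mL was added for 2 h and absorbance read at 570 nm. Six replicates; IC50 derived.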

In test [3] the test system is Mus musculus. The test can be described thus: Induction of SHP1 activity in tumor of athymic NCr mouse xenografted with PLC5 cells at 10 mg/kg, po once daily for 3 weeks. It counts as functional, organism-based. Details: dose 10 mg/kg. In a few lines: (§1)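 Tumors came from PLC5 xenografts in nude mice dosed at 10 mg/kg/day p.o. for three weeks, with vehicle Cremophor EL/ethanol (50:50). Tumor extracts were assayed for p-STAT3 by western blot and for SHP-1 phosphatase activity.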

A further test relates to PLC5. Briefly: Antitumor activity against PLC5 cells xenografted in athymic NCr mouse assessed as tumor growth inhibition at 10 mg/kg, po once daily for 3 weeks. It counts as functional, organism-based. Details: dose 10 mg/kg. In a few lines:
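Male NCr athymic nude mice, 5–7 weeks old, bearing PLC5 tumors. Dosing began when tumors reached 100 mm3: 10 mg/kg p.o. once daily for three weeks. Vehicle was Cremophor EL/95% ethanol (50:50), given to controls. Read-out was tumor growth.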

Test [4] concerns the target Tyrosine-protein phosphatase non-receptor type 6 (Homo sapiens) (UniProt P29350). Briefly: Induction of SHP1 activation in human PLC5 cell lysate at 10 uM after 24 hrs. It counts as cell-based. In a few lines:
(§2)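 PLC5 cells were treated with compound for 24 h. SHP-1 was immunoprecipitated from lysates and its phosphatase activity measured with the EnzChek tyrosine phosphatase kit. Mean ± SD, N = 3.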

The nature of test [5]: Ratio of SC-1 IC50 to compound IC50 for human PLC5 cells. It counts as functional.
Test [6] deals with Mus musculus. Briefly: Inhibition of STAT3 phosphorylation in tumor of athymic NCr mouse xenografted with PLC5 cells at 10 mg/kg, po once daily for 3 weeks by Western blot method. It counts as functional, organism-based. Also on record: dose 10 mg/kg. A digest of the protocol:
as §1

Test [7] addresses Tyrosine-protein phosphatase non-receptor type 6 (Homo sapiens) (UniProt P29350). Briefly: Induction of SHP1 activation in human PLC5 cells assessed as repression of CCND1 expression at 5 to 10 uM after 24 hrs by Western blot method. It counts as cell-based. A digest of the protocol: (§3)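 PLC5 cells were treated at 5 and 10 µM for 24 h in serum-free medium. Lysates were immunoblotted for p-STAT3 (Tyr705), STAT3, Mcl-1, cyclin D1, survivin, SOCS-1, SOCS-3 and PARP.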

Test [8] has the same target. Briefly: Induction of SHP1 activation in human PLC5 cells assessed as PARP cleavage at 5 to 10 uM after 24 hrs by Western blot method. It counts as cell-based. In a few lines: as §3
The target is the same in test [9]. Briefly: Induction of SHP1 activation in human PLC5 cells assessed as reduction of p-STAT3 at 5 to 10 uM after 24 hrs by Western blot method. It counts as cell-based. A digest of the protocol:
as §3

Test [10] has the same target. Briefly: Induction of SHP1 activation in human PLC5 cells assessed as effect on SOCS-3 level at 5 to 10 uM after 24 hrs by Western blot method. It counts as cell-based. A digest of the protocol: as §3
Test [11] shares this target. Briefly: Induction of SHP1 activation in human PLC5 cells assessed as repression of survivin expression at 5 to 10 uM after 24 hrs by Western blot method. It counts as cell-based. In a few lines:
as §3

The target is the same in test [12]. Briefly: Induction of SHP1 activation in human PLC5 cells assessed as repression of Mcl-1 expression at 5 to 10 uM after 24 hrs by Western blot method. It counts as cell-based. A digest of the protocol:
as §3

For test [13] the target is unchanged. Briefly: Induction of SHP1 activation in human PLC5 cells assessed as effect on SOCS-1 level at 5 to 10 uM after 24 hrs by Western blot method. It counts as cell-based. A digest of the protocol: as §3
For test [14] the target is unchanged. The test can be described thus: Induction of SHP1 activation in human PLC5 cell lysate after 24 hrs. It counts as cell-based. A digest of the protocol:
as §2

Test [15] shares this target. The test can be described thus: Induction of SHP1 activation in human PLC5 cells at 1 to 15 uM after 24 hrs. It counts as cell-based. In a few lines: as §2

The source made the active and inactive calls. The calls are words filed in the database; no cut-off is given here.

Sequence of Tyrosine-protein phosphatase non-receptor type 6 (Homo sapiens) (P29350 whole entry): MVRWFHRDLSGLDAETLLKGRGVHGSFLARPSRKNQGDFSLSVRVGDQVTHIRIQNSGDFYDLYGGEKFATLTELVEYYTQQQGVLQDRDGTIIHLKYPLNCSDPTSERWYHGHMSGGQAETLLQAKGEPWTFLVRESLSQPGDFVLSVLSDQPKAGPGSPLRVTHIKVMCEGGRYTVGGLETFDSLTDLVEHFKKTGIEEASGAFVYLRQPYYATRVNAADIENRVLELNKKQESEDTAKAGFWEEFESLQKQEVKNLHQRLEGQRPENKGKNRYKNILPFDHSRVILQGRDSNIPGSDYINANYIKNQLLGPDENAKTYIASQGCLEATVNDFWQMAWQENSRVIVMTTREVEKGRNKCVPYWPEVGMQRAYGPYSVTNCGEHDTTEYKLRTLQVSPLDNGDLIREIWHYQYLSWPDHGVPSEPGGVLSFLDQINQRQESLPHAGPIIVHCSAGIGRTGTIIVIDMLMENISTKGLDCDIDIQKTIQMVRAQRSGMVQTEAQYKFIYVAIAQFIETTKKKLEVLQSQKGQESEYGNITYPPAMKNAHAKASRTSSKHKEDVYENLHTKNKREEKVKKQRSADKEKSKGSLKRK

Turning to `Nc1cc(Oc2cccc(NC(=O)Nc3ccc(Cl)c(C(F)(F)F)c3)c2)ccc1[N+](=O)[O-]`, the result in test [1] was Active. In test [2], this compound had an IC50 of 1.2 µM.

As to `N#Cc1ccc(Oc2cccc(NC(=O)Nc3cccc(F)c3)c2)cc1`, in [1], the outcome was Active. The compound further yielded an IC50 in test [2] of 3.3 µM.

As to `N#Cc1ccc(Oc2ccc(CNC(=O)Nc3ccc(Cl)c(C(F)(F)F)c3)cc2)cc1`, the result (in the test on Mus musculus [3]; in test [1]; in [4]) was Active. The TGI result in the test on PLC5 was “Active”. Further, in test [5], the “Ratio IC50” value was determined as 4. For the same compound, the IC50 in test [2] was determined as 2.1 µM. Moreover, in the test with Mus musculus [6], the inhibition result was “Active”.

For `CNC(=O)c1cc(Oc2cccc(NS(=O)(=O)c3ccccc3)c2)ccn1`, the outcome in test [1] was inactive. The compound further returned an IC50 in [2] of more than 15 µM.

Regarding `CNC(=O)c1cc(Oc2cccc(NC(=O)c3ccccc3)c2)ccn1`, the outcome in test [1] was inactive. The compound further yielded an IC50 in [2] of more than 15 µM.

Turning to `N#Cc1ccc(Oc2cccc(NC(=O)Nc3ccc(Cl)c(C(F)(F)F)c3)c2)cc1` [SC-43], the outcome in [7], in [8], in test [9], in test [1], in test [11] and in test [12] was Active. The result in test [4] was Active. Besides, the outcome in test [10] and in test [13] was inactive. Further, inhibition in test [2] was half-maximal at 0.5 µM (IC50). Besides, the Activity entry in test [14] is “Dose-dependent effect”.

For `Cc1ccc(NC(=O)Nc2ccc(Cl)c(C(F)(F)F)c2)cc1Oc1ccc(C#N)cc1`, the outcome in test [1] was Active. The same compound registered an IC50 in [2] of 4.5 µM.

For the compound `N#Cc1ccc(Oc2cccc(NS(=O)(=O)c3ccccc3)c2)cc1`, the outcome in test [1] was inactive. The compound further showed an IC50 in test [2] of more than 15 µM.

Regarding `Nc1ccc(Oc2cccc(NS(=O)(=O)c3cccc(C(F)(F)F)c3)c2)cc1N`, the result in test [1] was inactive. The compound further had an IC50 in test [2] of more than 15 µM.

Regarding `N#Cc1ccc(Oc2cccc(NC(=O)c3ccccc3)c2)cc1`, in test [1], the result was inactive. The compound further gave an IC50 in test [2] of more than 15 µM.

With `COc1ccc(CNC(=O)NCc2ccc(Oc3ccc(C#N)cc3)cc2)cc1OC`, in [1], the outcome was Active. The compound also yielded an IC50 in [2] of 10.5 µM.

Regarding `O=c1[nH]c2ccc(Oc3cccc(NS(=O)(=O)c4cccc(C(F)(F)F)c4)c3)cc2[nH]1`, the result in [1] was Active. Also, half-maximal inhibition in test [2] (IC50) required 11.5 µM.

`Nc1ccc(Oc2cccc(NCc3cccc(OC(F)(F)F)c3)c2)cc1N`: the outcome in test [1] was inactive. The compound also came in with an IC50 in [2] of more than 15 µM.

For `CNC(=O)c1cc(Oc2cccc(NC(=O)Nc3cccc(F)c3)c2)ccn1`, the outcome in [1] was inactive. The compound further returned an IC50 in test [2] of more than 15 µM.

For the compound `N#Cc1ccc(Oc2cccc(NS(=O)(=O)c3cccc(C(F)(F)F)c3)c2)cc1`, the outcome in test [1] was Active. This compound registered an IC50 in [2] of 2.2 µM.

`CNC(=O)c1cc(Oc2cccc(NS(=O)(=O)c3cccc(C(F)(F)F)c3)c2)ccn1`: in test [1], the outcome was Active. Moreover, the IC50 in [2] was found to be 8.4 µM.

With `N#Cc1ccc(Oc2cccc(NCc3cccc(OC(F)(F)F)c3)c2)cc1`, in [1], the outcome was inactive. The compound further came in with an IC50 in [2] of more than 15 µM.

For the compound `Nc1cc(Oc2cccc(NS(=O)(=O)c3cccc(C(F)(F)F)c3)c2)ccc1[N+](=O)[O-]`, the outcome in test [1] was Active. This compound showed an IC50 in test [2] of 3.9 µM.

`Nc1cc(Oc2cccc(NCc3cccc(OC(F)(F)F)c3)c2)ccc1[N+](=O)[O-]`: the result in test [1] was Active. Besides, the IC50 in test [2] was 8.3 µM.

`CNC(=O)c1cc(Oc2cccc(NCc3cccc(OC(F)(F)F)c3)c2)ccn1`: the result in [7], in test [9], in test [10], in test [1], in test [11] and in [12] was inactive. For the same compound, the result in test [4] and in test [13] was inactive. This compound yielded a half-maximal inhibitory concentration (IC50) in test [2] of more than 15 µM.

Turning to `C[C@@H](NC(=O)Nc1ccc(Oc2ccc(C#N)cc2)cc1)c1cccc2ccccc12`, the result in test [1] was inactive. The IC50 in test [2] is more than 15 µM.

`O=c1[nH]c2ccc(Oc3cccc(NCc4cccc(OC(F)(F)F)c4)c3)cc2[nH]1`: the outcome in [1] was Active. In [2], this compound registered an IC50 of 10.2 µM.

For `N#Cc1ccc(Oc2ccc(CNC(=O)NCc3cccc(OC(F)(F)F)c3)cc2)cc1`, the result in [1] was inactive. The compound also gave an IC50 in test [2] of more than 15 µM.

For the compound `COc1ccc(CNC(=O)Nc2ccc(Oc3ccc(C#N)cc3)cc2)cc1OC`, the outcome in test [1] was Active. This compound came in with an IC50 in test [2] of 12.3 µM.

`CNC(=O)c1cc(Oc2ccc(NC(=O)Nc3ccc(Cl)c(C(F)(F)F)c3)cc2)ccn1`: in test [15], the outcome was Active.
